STAT1 blocker: STAT1 signaling inhibition. NIH 3T3 STAT1-luciferase reporter, IFN-gamma, luminescence. inhibition, % at 5.5 µM. 200,000 tested, 0.35% active;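 active = inhibition above a set limit, the mean inhibition across all tested compounds plus 3 SD, cut at about 34% in these data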;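 also: 0% = IFN-gamma with DMSO and 100% = IFN-gamma with 300 µM nifuroxazide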
APP 5'UTR act: activates APP 5'UTR luciferase reporter; SH-SY5Y APP 5'UTR luciferase reporter, luminescence; zero percent = DMSO vehicle wells; 190,000 tested, 1% active; AID 1276; activation, % at 2 µM;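 active = activation above a set limit, based on mean plus 3 SD of controls, cut at about 140% in these data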
STAT3 inh: inhibitors of IL-6 induced STAT3 signaling; U3A cells, IL-6 STAT3-luciferase reporter, luminescence; host cell line lacks STAT1; inhibition, % at 5.5 µM; 190,000 tested, 0.89% active;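 active = inhibition above the mean inhibition across all screened compounds plus 3 SD, cut at about 44% in these data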;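 also: 0% = DMSO only wells and 100% = 100 µM nifuroxazide control wells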
STAT1 act-1: activators of IFN-gamma induced STAT1 signaling. NIH 3T3 STAT1-luciferase reporter, luminescence; 100% = IFN-gamma alone, no compound. activation (% of control), % at 5.5 µM. AID 932. 200,000 tested, 2.6% active;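 active = activation above the screen-wide mean activation plus 3 SD, cut at about 130% in these data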;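 also: raw ratio to IFN-gamma control signal so 100% means no change and 0% no light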
NF-kB neuron act: raises NF-kB expression in human neuronal cells. NF-kB reporter expression; stronger effect = higher value. fold change at 12.5 µM. 190,000 tested, 1.6% active. AID 1239; in the data active = fold change above about 3.3
STAT3 act-1: increases IL-6 driven STAT3 reporter signal | activation (% of control), % at 5.6 µM | 190,000 tested, 0.91% active | U3A cells, IL-6 STAT3-luciferase reporter, luminescence; 100% = signal with IL-6 EC80 alone;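 active = activation above the screen-wide mean of compound activation plus 3 SD, cut at about 130% in these data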;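 also: 0% = background luminescence of wells with medium and substrate only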
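Material: STAT3-luciferase reporter U3A cells. Controls: IL-6-treated wells, 100% activation. Read-out: % activation versus median of IL-6-stimulated wells. Probe or stimulus: IL-6 stimulus at 33 ng/mL final. Timing: compound 1 h, then IL-6 6 h at 37 °C. Signal: reporter luminescence signal.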
STAT3 act-2: STAT3 activation, confirmation assay | shares compounds with STAT3 act-1 | potentiation (% of control), % at 5.7 µM | 1,200 tested, 64% active | U3A STAT3-luciferase reporter, IL-6 potentiation, luminescence; U3A cells lack STAT1; 100 means same as IL-6 alone;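 active = percent activation of the STAT3 luciferase reporter above a set limit taken from the earlier primary screen, cut at about 130% in these data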;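 also: 0% = background signal of medium plus substrate and 100% = median of IL-6 with DMSO wells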
NFkB act STAT3ct: counter-screen for STAT3 activators: NF-kappaB activation. AID 1309. 1,200 tested, 11% active. activation (% of control), % at 5.7 µM. human cells, NF-kappaB reporter activation. shares compounds with STAT3 act-1; in the data active = activation above about 120%;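 also: reporter induced by TNF-alpha stimulation; 100% = median of stimulated DMSO wells and 0% = no signal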
STAT1 act-2: activates STAT1, counter-screen to STAT3 activators | 1,200 tested, 13% active | activation (% of control), % at 5.7 µM | AID 1318 | NIH 3T3 STAT1-luciferase reporter, IFN-gamma, luminescence | shares compounds with STAT3 act-1;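 active = activation above the solvent-only control well mean plus 3 SD, set per screening run, cut at about 120% in these data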;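 also: 100% = IFN-gamma with DMSO median signal so 100% means no change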
Starred values were filed as active, the others as inactive; i = inactive; . = no result shown. Sampled rows, rich in hits. Any-hit rate of the full collection: about 5.1%.

SMILES | STAT1 blocker | APP 5'UTR act | STAT3 inh | STAT1 act-1 | NF-kB neuron act | STAT3 act-1 | STAT3 act-2 | NFkB act STAT3ct | STAT1 act-2
Cc1nc(/N=C(\N)Nc2ccccc2)nc2ccccc12 | -6 | 34 | -67 | 106 | 1.1 | 165* | 157* | 106 | 108
Cc1nn(-c2ccccc2)c2sc(C(=O)N3CCOCC3)cc12 | -23 | 73 | -86 | 121 | 2 | 177* | 189* | 129* | 135*
CCN(CC)CCNC(=O)c1cn(CC)c2ccc(S(=O)(=O)N(C)C)cc2c1=O | 6 | 4 | 6 | 95 | 0.85 | 103 | . | . | .
COc1cc(SC#N)ccc1N=Cc1c(C)[nH]n(-c2ccc(Cl)cc2)c1=O | -5 | -2 | -52 | 104 | 1 | 144* | 125 | 105 | 102
O=S(=O)(c1ccc(Br)cc1)N1CCN(c2cc(-c3ccccc3)nc3ncnn23)CC1 | -1 | -13 | -46 | 102 | 0.8 | 146* | 108 | 99 | 96
COc1ccc(Cl)cc1NC(=O)c1[nH]nc(OC)c1[N+](=O)[O-] | 5 | -1 | -35 | 93 | 0.83 | 144* | 140* | 96 | 95
Cc1ccc2[nH]c(=O)c3cc(C(=O)N4CCN(C(=O)c5ccco5)CC4)sc3c2c1 | 12 | 12 | 21 | 89 | 0.7 | 87 | . | . | .
CCC(=O)N1CCN(c2ccccc2NC(=O)c2ccc(-c3cccc([N+](=O)[O-])c3)o2)CC1 | 3 | -8 | -6 | 98 | 1.2 | 105 | . | . | .
[O-][n+]1onc2c3cc(-c4ccccc4)nnc3ccc21 | 6 | 0 | -18 | 94 | 1.4 | 120 | . | . | .
CC(=O)N(C)c1ccc(NC(=S)Nc2ccccc2)cc1 | 5 | 17 | 3 | 94 | 0.94 | 106 | . | . | .
CN(C)/C=N/C(=S)Nc1ccc(Cl)cc1 | -32 | 49 | 5 | 127 | 1.7 | 103 | . | . | .
COc1ccc(-c2nnc(SCCC(=O)O)n2C)cc1OC | 1 | 1 | 0 | 100 | 1.1 | 102 | . | . | .
COc1ccc(-n2nnnc2SCc2nc3ccccc3s2)cc1 | -22 | 58 | -49 | 120 | 2.5 | 146* | 138* | 125* | 142*
O=C(NC1CCN(C(=S)NCCc2ccccc2)CC1)C1CCCCC1 | 2 | 4 | 11 | 96 | 1 | 98 | . | . | .
Cc1ccc2cccc(N=Cc3c(C)[nH]n(-c4ccccc4)c3=O)c2n1 | -5 | -2 | -51 | 104 | 1.1 | 137* | 135* | 107 | 110
COc1ccc(C(CNC(=O)c2ccc(-n3cnnn3)cc2)N2CCOCC2)cc1 (stereo not drawn) | -11 | 5 | 7 | 110 | 0.62 | 97 | . | . | .
COc1cccc(-c2nnc3n2N=C(C(C)(C)C)CS3)c1 | 12 | -27 | -119 | 89 | 0.72 | 204* | 184* | 34 | 111
CCCC(=O)NCc1nc2ccccc2n1C | 1 | -20 | 8 | 99 | 1.5 | 95 | . | . | .
Cc1cc(Cl)ccc1Oc1nc(-c2ccccc2)ncc1S(C)(=O)=O | 2 | 9 | -6 | 98 | 1 | 110 | . | . | .
Oc1cccc(C2c3[nH]c4ccccc4c3CCN2Cc2ccoc2)c1 (stereo not drawn) | 8 | 7 | -40 | 90 | 1.2 | 138* | 137* | 102 | 94
COc1cccc(C(=O)NC2(C(F)(F)F)N=C3SCCN3C2=O)c1 (stereo not drawn) | 8 | 13 | 7 | 92 | 0.96 | 97 | . | . | .
Cc1[nH]c2ccccc2c1C1=NNC(=Nc2ccc(F)cc2)SC1 | -1 | 1 | -5 | 101 | 0.85 | 103 | . | . | .
O=C(c1ccco1)n1nc(-c2ccc(Cl)cc2)nc1NCc1ccco1 | 4 | -7 | 19 | 96 | 1.3 | 84 | . | . | .
CN1C(=O)c2ccccc2C(C(=O)NCCCN2CCCC2=O)C1c1c[nH]c2ccccc12 (stereo not drawn) | 2 | -10 | -63 | 96 | 0.87 | 152* | 136* | 105 | 100
Cc1ccc(N2CCOCC2)c2c1C(=O)c1ccccc1C2=O | -3 | -12 | 0 | 102 | 0.97 | 100 | . | . | .
SMILES | STAT1 blocker | APP 5'UTR act | STAT3 inh | STAT1 act-1 | NF-kB neuron act | STAT3 act-1 | STAT3 act-2 | NFkB act STAT3ct | STAT1 act-2
Cc1ccc(-n2nc(C)c3c2OC(N)=C(C#N)C3c2cccs2)cc1 (stereo not drawn) | 11 | 2 | -42 | 90 | 0.88 | 142* | 157* | 110 | 94
Fc1cccc(Cl)c1/C=N/Nc1ccccn1 | -30 | 18 | -42 | 128 | 1.8 | 138* | 144* | 113 | 127*
COc1cc(/C=C2\SC(N)=NC2=O)ccc1OCC(=O)Nc1ccc(C)cc1 | 24 | 12 | i | 78 | 1.4 | 643* | 435* | 130* | 85
Oc1ccccc1/C=C/c1noc(-c2ccccc2O)n1 | -23 | 113 | -40 | 120 | 1.1 | 142* | 169* | 101 | 102
CCCN(CCC)C(=O)Cn1c2ccccc2c2nc(=O)cc(C)n21 | 16 | -14 | -65 | 85 | 1.1 | 165* | 161* | 105 | 90
Cn1cccc1CC(=O)N/N=C\c1c2ccccc2cc2ccccc12 | -4 | -11 | 4 | 103 | 1 | 105 | . | . | .
CCOc1cc2[nH]c(=S)n(CCCN(CC)CC)c(=O)c2cc1OCC | -5 | 10 | -5 | 105 | 1.1 | 106 | . | . | .
CN(Cc1ccccc1)Cc1c[nH]c2ccccc12 | -2 | 5 | -64 | 102 | 1.1 | 158* | 141* | 102 | 95
Cc1ccc(C2=Nc3ccccc3NC(C)(c3ccc(C)o3)C2)o1 (stereo not drawn) | -22 | 73 | -38 | 120 | 2.2 | 138* | 126 | 110 | 107
S=c1[nH]nc(Cc2ccccc2)n1-c1ccc(Cl)cc1 | -8 | -16 | 9 | 106 | 0.97 | 97 | . | . | .
N/C(=N\OC(=O)c1cc(Cl)ccc1Cl)c1cccnc1 | -27 | 8 | -81 | 125 | 2 | 163* | 152* | 121* | 135*
O=C1C(=C(O)c2ccccc2)C(=O)c2ccccc21 | 5 | 3 | -12 | 95 | 0.96 | 113 | . | . | .
Cn1c(CNc2ccccc2O)nc2ccccc21 | 0 | 9 | -65 | 100 | 1.4 | 159* | 179* | 107 | 98
